According to ChEMBL document CHEMBL4002631, “Synthesis, antimycobacterial and cytotoxic activity of α,β-unsaturated amides and 2,4-disubstituted oxazoline derivatives” (Bioorg Med Chem Lett, 2017):
Values after ≈ are worked out from the molar mass of the structure shown.

Each compound was assayed on Mycobacterium tuberculosis (assay: Antimycobacterial activity against isoniazid/rifampicin/ethambutol-sensitive Mycobacterium tuberculosis H37Rv after 4 days by Alamar blue assay). Settings: 96 h.
Type: functional
Method in brief: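 Microplate Alamar blue assay against M. tuberculosis H37Rv (sensitive to isoniazid, rifampicin and ethambutol) and a clinical isolate resistant to all three drugs. Compounds were tested at 256, 128, 64, 32, 16, 8, 4, 2 and 1 µg/mL. Isoniazid, rifampicin, ethambutol and ofloxacin controls were run under the same conditions. MIC is given in µg/mL and converted to µM.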

Compound	MIC [µM]
COc1ccc(/C=C/C(=O)N[C@H](CO)Cc2ccccc2)cc1	25.6 (≈ 7.97 µg/mL)
CO[C@H]1/C=C/O[C@@]2(C)Oc3c(C)c(O)c4c(O)c(c(/C=N/N5CCN(C)CC5)c(O)c4c3C2=O)NC(=O)/C(C)=C\C=C\[C@H](C)[C@H](O)[C@@H](C)[C@@H](O)[C@@H](C)[C@H](OC(C)=O)[C@@H]1C [RIFAMPIN]	4.8 (≈ 3.95 µg/mL)
CC1COc2c(N3CCN(C)CC3)c(F)cc3c(=O)c(C(=O)O)cn1c23 (centres undefined) [OFLOXACIN]	< 2.7
O=C(/C=C/c1ccc(F)cc1)N[C@H](CO)Cc1ccccc1	26.7 (≈ 7.99 µg/mL)
C(=C\c1ccccc1)/C1=N[C@@H](Cc2ccccc2)CO1	60.8 (≈ 16 µg/mL)
CC[C@@H](CO)NCCN[C@@H](CC)CO [ETHAMBUTOL]	39.1 (≈ 7.99 µg/mL)
O=C(/C=C/c1cccs1)N[C@H](CO)Cc1ccccc1	55.6 (≈ 16 µg/mL)
COc1ccc(/C=C/C2=N[C@@H](Cc3ccccc3)CO2)cc1	13.6 (≈ 3.99 µg/mL)
O=C(/C=C/c1ccc(OCc2ccccc2)cc1)N[C@H](CO)Cc1ccccc1	41.2 (≈ 16 µg/mL)
NNC(=O)c1ccncc1 [ISONIAZID]	< 7.2
Fc1ccc(/C=C/C2=N[C@@H](Cc3ccccc3)CO2)cc1	14.2 (≈ 3.99 µg/mL)
O=C(/C=C/c1ccc(Cl)cc1)N[C@H](CO)Cc1ccccc1	25.3 (≈ 7.99 µg/mL)
C(=C\c1ccc(OCc2ccccc2)cc1)/C1=N[C@@H](Cc2ccccc2)CO1	10.8 (≈ 3.99 µg/mL)
Clc1ccc(/C=C/C2=N[C@@H](Cc3ccccc3)CO2)cc1	26.9 (≈ 8.01 µg/mL)
O=C(/C=C/c1ccccc1)N[C@H](CO)Cc1ccccc1	56.8 (≈ 16 µg/mL)
C(=C\c1cccs1)/C1=N[C@@H](Cc2ccccc2)CO1	29.7 (≈ 8 µg/mL)

These compounds were tested on Liver (assay: Toxicity in Sprague-Dawley rat liver assessed as centrilobular necrosis at 5 to 30 ug/ml after 24 hrs by hematoxylin and eosin staining-based bright field microscopic method). Settings: not given.
Type: tissue-based
Method in brief: (§1)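 Ex-vivo 3D assay using precision-cut rat liver slices. Slices were cultured for 24 h at 5, 15 and 30 µg/mL, with compound dissolved in DMSO. Controls were medium alone and 0.5% DMSO (negative), with isoniazid as the reference. Read-out was histopathology of H&E-stained sections under bright-field light microscopy (40x), scoring hepatic cords, portal triads, central veins, inflammatory infiltrate and necrosis.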

Compound	Activity
NNC(=O)c1ccncc1 [ISONIAZID]	Toxic

These compounds were tested on Liver (assay: Toxicity in Sprague-Dawley rat liver assessed as histological damage at 5 to 30 ug/ml after 24 hrs by hematoxylin and eosin staining-based bright field microscopic method). Settings: not given.
Type: tissue-based
Method in brief: as §1

Compound	Activity
COc1ccc(/C=C/C2=N[C@@H](Cc3ccccc3)CO2)cc1	Non-Toxic

These compounds were tested on Liver (assay: Toxicity in Sprague-Dawley rat liver assessed as presence of periportal inflammatory infiltrate at 5 to 30 ug/ml after 24 hrs by hematoxylin and eosin staining-based bright field microscopic method). Settings: not given.
Type: tissue-based
Method in brief: as §1

Compound	Activity
NNC(=O)c1ccncc1 [ISONIAZID]	Toxic
